Reference: ChEMBL document CHEMBL5346889, “Discovery of 4-oxo-N-phenyl-1,4-dihydroquinoline-3-carboxamide derivatives as novel anti-inflammatory agents for the treatment of acute lung injury and sepsis” (Eur J Med Chem, 2023)
The source made the active and inactive calls. No cut-off for these calls is given here.

Legend:
J774.A1 [1] = assay: Antiinflammatory activity in LPS-induced mouse J774.A1 cells assessed as inhibition of LPS-induced TNF-alpha release at 10 uM preincubated for 30 mins followed by LPS stimulation for 24 hrs by ELISA method; assay type: functional; conditions: time 24.5 hrs
Procedure, shortened: (§1)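 J774A.1 macrophages pretreated 30 min at 10 μM, then challenged with LPS 0.5 μg/mL for 24 h at 37 °C, 5% CO2. Medium IL-6 and TNF-α measured by ELISA, normalized to total lysate protein.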

J774.A1 [2] = assay: Antiinflammatory activity in LPS-induced mouse J774.A1 cells assessed as inhibition of LPS-induced IL-6 release at 10 uM preincubated for 30 mins followed by LPS stimulation for 24 hrs by ELISA method; assay type: functional; conditions: time 24.5 hrs; procedure, shortened: as §1
J774.A1 [3] = assay: Antiinflammatory activity in LPS-induced mouse J774.A1 cells assessed as inhibition of LPS-induced TNF-alpha release preincubated for 30 mins followed by LPS stimulation for 24 hrs by ELISA method; assay type: functional, cell-based
Procedure, shortened: (§2)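 Dose-response in J774A.1 cells: 30 min pretreatment at 10, 5, 2.5 or 1.25 μM, then LPS 0.5 μg/mL for 24 h. IL-6 and TNF-α by ELISA, normalized to lysate protein; IC50 from the dose-response; 3 independent experiments, mean ± SEM.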

J774.A1 [4] = assay: Cytotoxicity against mouse J774.A1 cells assessed as reduction in cell viability at 10 uM incubated for 24 hrs by MTT assay; assay type: functional, cell-based
Procedure, shortened: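 J774A.1 macrophages exposed to 10 μM for 24 h; MTT at 5 mg/mL added for 4 h; absorbance read at 490 nm; viability expressed as percent of DMSO control.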

J774.A1 [5] = assay: Antiinflammatory activity in LPS-induced mouse J774.A1 cells assessed as inhibition of LPS-induced IL-6 release preincubated for 30 mins followed by LPS stimulation for 24 hrs by ELISA method; assay type: functional, cell-based; procedure, shortened: as §2
Mus musculus [6] = assay: Antiinflammatory activity in LPS-induced C57/BL6 mouse acute lung injury model assessed as reduction in macrophage infiltration at 20 mg/kg via oral gavage preincubated for 30 mins followed by LPS stimulation for 6 hrs by immunohistochemical staining based analysis; assay type: functional, organism-based; conditions: time 6.5 hrs
Procedure, shortened: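 Same ALI model: 20 mg/kg oral, intratracheal LPS 5 mg/kg 30 min later, lungs at 6 h. Paraffin sections given citrate (pH 6.5) antigen retrieval, 3% H2O2 and 5% BSA block, anti-F4/80 12 h at 4 °C, HRP secondary, DAB and hematoxylin; F4/80 positivity quantified; n = 5 per group.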

Mus musculus [7] = assay: Antiinflammatory activity in LPS-induced C57/BL6 mouse acute lung injury model assessed as decrease in IL-6 level in serum at 20 mg/kg via oral gavage preincubated for 30 mins followed by LPS stimulation for 6 hrs by ELISA; conditions: time 6.5 hrs
Mus musculus [8] = assay: Antiinflammatory activity in LPS-induced C57/BL6 mouse acute lung injury model assessed as decrease in TNF-alpha level in serum at 20 mg/kg via oral gavage preincubated for 30 mins followed by LPS stimulation for 6 hrs by ELISA; conditions: time 6.5 hrs
Mus musculus [9] = assay: Antiinflammatory activity in LPS-induced C57/BL6 mouse acute lung injury model assessed as decrease in TNF-alpha expression level at 20 mg/kg via oral gavage preincubated for 30 mins followed by LPS stimulation for 6 hrs by RT-qPCR method; assay type: functional, organism-based; conditions: time 6.5 hrs
Procedure, shortened: (§3)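 Male C57BL/6 mice, six weeks old, n = 8 per group. Dosed 20 mg/kg orally 30 min before intratracheal LPS 5 mg/kg; dexamethasone 20 mg/kg as comparator. Lung tissue collected 6 h after LPS. RNA extracted with TRIzol; IL-6 and TNF-α transcripts by RT-qPCR, normalized to β-actin; n = 5 mice per group, mean ± SEM.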

Mus musculus [10] = assay: Protection against LPS-induced C57/BL6 mouse acute lung injury model assessed as improvement in alveolar wall thickening at 20 mg/kg via oral gavage preincubated for 30 mins followed by LPS stimulation for 6 hrs; assay type: functional, organism-based; conditions: time 6.5 hrs
Procedure, shortened: (§4)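 Mice dosed 20 mg/kg by gavage (dexamethasone 20 mg/kg comparator), intratracheal LPS 5 mg/kg 30 min later, killed at 6 h. Right upper lobe fixed in paraformaldehyde, H&E; lung wet/dry ratio; BALF protein, total cells and neutrophils counted; n = 5 mice per group, mean ± SEM.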

Mus musculus [11] = assay: Protection against LPS-induced C57/BL6 mouse acute lung injury model assessed as improvement in structural distruption of lung tissue at 20 mg/kg via oral gavage preincubated for 30 mins followed by LPS stimulation for 6 hrs; assay type: functional, organism-based; conditions: time 6.5 hrs; procedure, shortened: as §4
Mus musculus [12] = assay: Antiinflammatory activity in LPS-induced C57/BL6 mouse acute lung injury model assessed as decrease in TNF-alpha level in BALF at 20 mg/kg via oral gavage preincubated for 30 mins followed by LPS stimulation for 6 hrs by ELISA; conditions: time 6.5 hrs
Mus musculus [13] = assay: Antiinflammatory activity in LPS-induced C57/BL6 mouse acute lung injury model assessed as decrease in IL-6 level in BALF at 20 mg/kg via oral gavage preincubated for 30 mins followed by LPS stimulation for 6 hrs by ELISA; conditions: time 6.5 hrs
Mus musculus [14] = assay: Protection against LPS-induced C57/BL6 mouse acute lung injury model assessed as reduction in protein concentration in BALF at 20 mg/kg via oral gavage preincubated for 30 mins followed by LPS stimulation for 6 hrs; assay type: functional, organism-based; conditions: time 6.5 hrs; procedure, shortened: as §4
Mus musculus [15] = assay: Protection against LPS-induced C57/BL6 mouse acute lung injury model assessed as reduction in number of total cells in BALF at 20 mg/kg via oral gavage preincubated for 30 mins followed by LPS stimulation for 6 hrs; assay type: functional, organism-based; conditions: time 6.5 hrs; procedure, shortened: as §4
Mus musculus [16] = assay: Antiinflammatory activity in LPS-induced C57/BL6 mouse acute lung injury model assessed as decrease in IL-6 expression level at 20 mg/kg via oral gavage preincubated for 30 mins followed by LPS stimulation for 6 hrs by RT-qPCR method; assay type: functional, organism-based; conditions: time 6.5 hrs; procedure, shortened: as §3
Mus musculus [17] = assay: Protection against LPS-induced C57/BL6 mouse acute lung injury model assessed as reduction in number of neutrophils in BALF at 20 mg/kg via oral gavage preincubated for 30 mins followed by LPS stimulation for 6 hrs; assay type: functional, organism-based; conditions: time 6.5 hrs; procedure, shortened: as §4
Mus musculus [18] = assay: Protection against LPS-induced C57/BL6 mouse acute lung injury model assessed as reduction in lung wet/dry ratio at 20 mg/kg via oral gavage preincubated for 30 mins followed by LPS stimulation for 6 hrs; assay type: functional, organism-based; conditions: time 6.5 hrs; procedure, shortened: as §4

SMILES	inhibition at 10 µM (J774.A1 [1])	inhibition at 10 µM (J774.A1 [2])	inhibition (J774.A1 [1])	also measured
COc1cc2ncnc(Oc3ccc(NC(=O)c4cn(-c5ccc(F)c(Cl)c5)c5ccccc5c4=O)cc3)c2cc1OC	48%	39.6%		
COc1cc2nccc(Oc3ccc(NC(=O)c4cn(-c5ccc(Br)cc5F)c5ccccc5c4=O)cc3)c2cc1OC		26.7%	inactive	
COc1cc2nccc(Oc3cccc(NC(=O)c4cn(-c5ccc(F)cc5)c5ccccc5c4=O)c3)c2cc1OC		51.3%	inactive	
COc1cc2ncnc(Oc3cccc(NC(=O)c4cn(-c5ccc(F)cc5)c5ccccc5c4=O)c3)c2cc1OC		45.4%	inactive	
COc1cc2nccc(Oc3cccc(NC(=O)c4cn(-c5ccc(OC(F)(F)F)cc5)c5ccccc5c4=O)c3)c2cc1OC	33.3%	66.4%		
COc1cc2nccc(Oc3cccc(NC(=O)c4cn(-c5ccc(F)c(Cl)c5)c5ccccc5c4=O)c3)c2cc1OC	32.6%	49.7%		
COc1cc2ncnc(Oc3ccc(NC(=O)c4cn(-c5ccc(F)cc5)c5ccccc5c4=O)cc3)c2cc1OC	48%	57%		
COc1cc2nccc(Oc3ccc(NC(=O)c4cn(-c5ccc(F)cc5)c5ccccc5c4=O)cc3)c2cc1OC	83.1%	77.4%		IC50 (J774.A1 [3]): 3460 nM; inhibition (J774.A1 [3]; dose 1.25-10 µM, time 24.5 hrs): Dose-Dependent Effect; Activity (J774.A1 [4]): inactive; IC50 (J774.A1 [5]): 2330 nM; inhibition (J774.A1 [5]; dose 1.25-10 µM, time 24.5 hrs): Dose-Dependent Effect
COc1cc2ncnc(Oc3cccc(NC(=O)c4cn(-c5ccc(OC(F)(F)F)cc5)c5ccccc5c4=O)c3)c2cc1OC	7.66%	10.4%		
COc1cc2ncnc(Oc3cccc(NC(=O)c4cn(-c5ccccc5)c5ccccc5c4=O)c3)c2cc1OC		42.4%	inactive	
COc1cc2nccc(Oc3cccc(NC(=O)c4cn(-c5ccccc5)c5ccccc5c4=O)c3)c2cc1OC		44.8%	inactive	
COc1cc2ncnc(Oc3cccc(NC(=O)c4cn(-c5ccc(F)c(Cl)c5)c5ccccc5c4=O)c3)c2cc1OC	36%	33.9%		
COc1cc2nccc(Oc3ccc(NC(=O)c4cn(-c5ccc(F)c(Cl)c5)c5ccccc5c4=O)cc3)c2cc1OC	67.7%	62.2%		
COc1cc2ncnc(Oc3ccc(NC(=O)c4cn(-c5ccc(Br)cc5)c5ccccc5c4=O)cc3)c2cc1OC	22.4%			inhibition (J774.A1 [2]): inactive
COc1cc2ncnc(Oc3cccc(NC(=O)c4cn(-c5ccc(Br)cc5F)c5ccccc5c4=O)c3)c2cc1OC			inactive	inhibition (J774.A1 [2]): inactive
COc1cc2ncnc(Oc3cccc(NC(=O)c4cn(-c5ccc(Br)cc5)c5ccccc5c4=O)c3)c2cc1OC		20.4%	inactive	
COc1cc2ncnc(Oc3cccc(NC(=O)c4cn(-c5ccc(Cl)cc5)c5ccccc5c4=O)c3)c2cc1OC		32.3%	inactive	
COc1cc2ncnc(Oc3ccc(NC(=O)c4cn(-c5ccc(Cl)cc5)c5ccccc5c4=O)cc3)c2cc1OC		30.5%	inactive	
COc1cc2nccc(Oc3cccc(NC(=O)c4cn(-c5ccc(Br)cc5F)c5ccccc5c4=O)c3)c2cc1OC		52.9%	inactive	
C[C@@H]1C[C@H]2[C@@H]3CCC4=CC(=O)C=C[C@]4(C)[C@@]3(F)[C@@H](O)C[C@]2(C)[C@@]1(O)C(=O)CO				Activity (Mus musculus [6]): Active; Activity (Mus musculus [7]): Active; Activity (Mus musculus [8]): Active; Activity (Mus musculus [9]): Active; Activity (Mus musculus [10]): Active; Activity (Mus musculus [11]): Active; Activity (Mus musculus [12]): Active; Activity (Mus musculus [13]): Active; Activity (Mus musculus [14]): Active; Activity (Mus musculus [15]): Active; Activity (Mus musculus [16]): Active; Activity (Mus musculus [17]): Active; Activity (Mus musculus [18]): Active
COc1cc2ncnc(Oc3ccc(NC(=O)c4cn(-c5ccc(Br)cc5F)c5ccccc5c4=O)cc3)c2cc1OC		13.3%	inactive	
COc1cc2nccc(Oc3cccc(NC(=O)c4cn(-c5ccc(Br)cc5)c5ccccc5c4=O)c3)c2cc1OC		37.1%	inactive	
COc1cc2nccc(Oc3ccc(NC(=O)c4cn(-c5ccc(Br)cc5)c5ccccc5c4=O)cc3)c2cc1OC	71.7%	41.7%		
COc1cc2ncnc(Oc3ccc(NC(=O)c4cn(-c5ccc(OC(F)(F)F)cc5)c5ccccc5c4=O)cc3)c2cc1OC	54.9%	35.9%		
COc1cc2nccc(Oc3cccc(NC(=O)c4cn(-c5ccc(Cl)cc5)c5ccccc5c4=O)c3)c2cc1OC		60.2%	inactive	
COc1cc2nccc(Oc3ccc(NC(=O)c4cn(-c5ccc(Cl)cc5)c5ccccc5c4=O)cc3)c2cc1OC	63.5%	32%		
COc1cc2ncnc(Oc3ccc(NC(=O)c4cn(-c5ccccc5)c5ccccc5c4=O)cc3)c2cc1OC	30.5%	38.1%		
COc1cc2nccc(Oc3ccc(NC(=O)c4cn(-c5ccc(OC(F)(F)F)cc5)c5ccccc5c4=O)cc3)c2cc1OC	67.6%	50.5%		
